Measured values collected from several papers.
Each line is one published result; the experiments were not run side by side.
Target: Receptor-interacting serine/threonine-protein kinase 4 (RIPK4, Homo sapiens, UniProt P57078)
Sequence (P57078 1-832, as in one of the studies): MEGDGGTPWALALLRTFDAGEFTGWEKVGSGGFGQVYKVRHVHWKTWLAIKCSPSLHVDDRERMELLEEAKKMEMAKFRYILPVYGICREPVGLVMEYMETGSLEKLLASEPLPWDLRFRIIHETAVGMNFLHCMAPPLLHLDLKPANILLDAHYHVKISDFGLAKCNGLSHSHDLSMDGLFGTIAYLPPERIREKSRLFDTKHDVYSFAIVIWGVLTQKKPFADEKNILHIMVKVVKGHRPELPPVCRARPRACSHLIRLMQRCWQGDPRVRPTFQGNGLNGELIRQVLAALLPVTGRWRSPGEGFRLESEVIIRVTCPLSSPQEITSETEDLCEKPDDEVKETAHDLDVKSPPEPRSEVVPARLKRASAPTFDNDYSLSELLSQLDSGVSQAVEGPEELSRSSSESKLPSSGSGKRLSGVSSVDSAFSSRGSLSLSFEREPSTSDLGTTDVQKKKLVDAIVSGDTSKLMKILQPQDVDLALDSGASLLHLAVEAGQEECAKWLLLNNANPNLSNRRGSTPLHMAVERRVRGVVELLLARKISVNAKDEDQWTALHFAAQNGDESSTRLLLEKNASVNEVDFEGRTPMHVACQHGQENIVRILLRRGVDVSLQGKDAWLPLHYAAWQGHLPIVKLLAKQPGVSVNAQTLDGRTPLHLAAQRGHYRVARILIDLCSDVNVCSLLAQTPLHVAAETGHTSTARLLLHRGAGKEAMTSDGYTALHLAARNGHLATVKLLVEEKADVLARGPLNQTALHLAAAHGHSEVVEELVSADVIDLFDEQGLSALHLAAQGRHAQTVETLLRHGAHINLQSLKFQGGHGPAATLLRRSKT

O=C(c1ccc(Nc2ncc(Cl)c(-c3ccc(Cl)s3)n2)cc1)N1CCC(N2CCCC2)CC1
remaining binding (binding, competition with immobilised ligand; 1 µM): 8%

O=C(Nc1c[nH]nc1C(=O)NC1CCNCC1)c1cc(F)cc(F)c1
remaining binding (binding, competition with immobilised ligand; 1 µM): 100%

O=C(NCCCN1CCOCC1)c1ccc(Nc2ncc(Cl)c(-c3ccc(Cl)s3)n2)cc1
remaining binding (binding, competition with immobilised ligand; 1 µM): 46%

CN(CCCC(F)(F)F)c1nccc(-c2cnn3ncccc23)n1
remaining binding (binding; 1 µM): 100%

O=S(=O)(NC1CCC(c2cc(F)ccc2F)(S(=O)(=O)c2ccc(Cl)cc2)CC1)C(F)(F)F (stereo not drawn)
remaining binding (cell-free assay, competition with immobilised ligand; 1 µM): 91%

C[C@@H]1CCN(c2nccc(-c3cnn4ncccc34)n2)C1
remaining binding (binding; 1 µM): 18%

CS(=O)(=O)N1CCCC(NC(=O)[C@H](CCC2CCCCC2)NC(=O)c2ccc(CNC(=O)c3cnc4ccccn34)cc2)C1 (stereo partly drawn)
remaining binding (cell-free assay, competition with immobilised ligand; 0.1 µM): 92%

CC1CCCN1c1nccc(-c2cnn3ncccc23)n1 (stereo not drawn)
remaining binding (binding; 1 µM): 98%

CC1=C(C#N)[C@@H](c2ccc3[nH]nc(C)c3c2)C(C#N)=C(c2ccc(Cl)cc2)N1
remaining binding (cell-free assay, competition with immobilised ligand; 1 µM): 71.8%

C=CC(=O)N1CCC(C(=O)NCC(=O)N2CCN(c3nc(-c4cnc(N)nc4C(F)F)nc(N4CCOCC4)n3)CC2)CC1
remaining binding (binding, competition with immobilised ligand; 1 µM): 76%

CN(C)c1nccc(-c2cnc3ncccn23)n1
remaining binding (binding; 1 µM): 71%

N#CC1(c2ccccn2)CCN(Cc2cc(C(=O)N3CCCC3)c(=O)n3ccccc23)CC1
remaining binding (cell-free assay, competition with immobilised ligand; 1 µM): 100%

COc1ncc2cc3ccccc3nc2c1C#N
remaining binding (cell-free assay, competition with immobilised ligand; 5 µM): 100%

c1cncc(-c2cccc(Nc3nccc(NC4CCCCC4)n3)c2)c1
remaining binding (binding, competition with immobilised ligand; 10 µM): 53%

O=C(c1ccc(Nc2ncc(Cl)c(-c3cc4ccccc4s3)n2)cc1)N1CCC(N2CCCC2)CC1
remaining binding (binding, competition with immobilised ligand; 1 µM): 41%

c1cnn2ncc(-c3ccnc(N4CCC45COC5)n3)c2c1
remaining binding (binding; 1 µM): 52%

CNC(=O)[C@@H]1CC[C@@H](n2c(-c3ccc4cnccc4c3)nc3ccc(C(=O)NCc4cccc(C(N)=O)c4)cc32)C1
remaining binding (binding, competition with immobilised ligand; 1 µM): 65%

COc1cc(-c2cn(C3CCc4ccccc4N(CC(F)(F)F)C3=O)nn2)ccc1-n1ccc(C)n1 (stereo not drawn)
remaining binding (cell-free assay, competition with immobilised ligand; 1 µM): 52%

COc1cnc(Nc2cccc(S(N)(=O)=O)c2)nc1N1CCN(c2ccccc2)C(=O)C1
remaining binding (binding, competition with immobilised ligand; 1 µM): 86%

Cc1c(NC(=O)c2cc(C(N)=O)nc3cc(F)ccc23)c(C(F)(F)F)nn1Cc1ccc(C#N)cc1
remaining binding (cell-free assay, competition with immobilised ligand; 1 µM): 92%

N[C@@H]1CCN(c2nccc(-c3cnn4ncccc34)n2)C1
remaining binding (binding; 1 µM): 100%
